Experimental data published in ChEMBL document CHEMBL1212873, “Inactivation of protein tyrosine phosphatases by oltipraz and other cancer chemopreventive 1,2-dithiole-3-thiones” (Bioorg Med Chem, 2010).
Activity calls are given as the source filed them. No cut-off for these calls is given here.

Key:
[1] = molecular target: T1, Tyrosine-protein phosphatase non-receptor type 1 (Homo sapiens) (UniProt P18031); conditions: 50 uM
T1 sequence (whole entry): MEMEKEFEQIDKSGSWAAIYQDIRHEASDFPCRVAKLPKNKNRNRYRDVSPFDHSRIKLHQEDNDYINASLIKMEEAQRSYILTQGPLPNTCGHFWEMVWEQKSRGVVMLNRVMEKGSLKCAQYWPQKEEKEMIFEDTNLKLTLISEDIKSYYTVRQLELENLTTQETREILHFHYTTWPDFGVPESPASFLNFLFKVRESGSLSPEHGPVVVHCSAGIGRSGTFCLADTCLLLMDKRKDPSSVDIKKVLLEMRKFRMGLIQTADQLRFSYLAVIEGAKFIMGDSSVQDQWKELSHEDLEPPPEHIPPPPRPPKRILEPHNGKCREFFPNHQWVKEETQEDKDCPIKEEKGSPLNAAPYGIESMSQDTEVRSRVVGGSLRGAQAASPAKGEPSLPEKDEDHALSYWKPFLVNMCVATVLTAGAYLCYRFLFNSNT

[2] = molecular target: T1, Tyrosine-protein phosphatase non-receptor type 1 (Homo sapiens); test: Competitive inhibition of human PTP1B catalytic subunit assessed as enzyme inactivation at 25 uM after 15 mins by spectrophotometry
In short: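 Thiol-free PTP1B (12.5 nM final) with compound at 25 µM and 20 mM pNPP in 50 mM Tris, 50 mM bis-Tris, 100 mM sodium acetate, 10 mM DETAPAC, 1% DMF, pH 7.2, 23 °C. Activity loss followed at 410 nm; apparent inactivation rate from first-order fit of progress curves; mean of three experiments.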

[3] = molecular target: T1, Tyrosine-protein phosphatase non-receptor type 1 (Homo sapiens); conditions: 2 to 50 uM
[4] = molecular target: T1, Tyrosine-protein phosphatase non-receptor type 1 (Homo sapiens); conditions: 50 uM; remark: listed apart in the source
[5] = molecular target: T2, Tyrosine-protein phosphatase non-receptor type 11 (Homo sapiens) (UniProt Q06124); conditions: 10 to 50 uM
T2 sequence (whole entry): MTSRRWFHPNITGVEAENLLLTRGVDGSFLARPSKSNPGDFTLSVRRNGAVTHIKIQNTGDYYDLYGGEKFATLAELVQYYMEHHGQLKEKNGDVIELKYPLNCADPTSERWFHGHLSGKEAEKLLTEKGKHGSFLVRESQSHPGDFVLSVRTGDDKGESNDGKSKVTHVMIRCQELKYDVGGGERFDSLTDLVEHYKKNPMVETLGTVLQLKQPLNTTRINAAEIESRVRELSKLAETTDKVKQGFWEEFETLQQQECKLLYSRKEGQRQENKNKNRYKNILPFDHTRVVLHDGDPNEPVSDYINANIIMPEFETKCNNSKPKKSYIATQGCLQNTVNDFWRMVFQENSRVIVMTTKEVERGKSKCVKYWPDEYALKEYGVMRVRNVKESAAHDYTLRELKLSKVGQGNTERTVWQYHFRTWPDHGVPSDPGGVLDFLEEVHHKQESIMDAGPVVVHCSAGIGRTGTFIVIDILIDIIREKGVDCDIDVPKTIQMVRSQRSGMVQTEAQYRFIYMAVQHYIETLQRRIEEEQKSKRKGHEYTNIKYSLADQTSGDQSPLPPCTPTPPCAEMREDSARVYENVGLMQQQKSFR

[6] = molecular target: T1, Tyrosine-protein phosphatase non-receptor type 1 (Homo sapiens); conditions: 2 to 50 uM; remark: listed apart in the source
[7] = molecular target: T2, Tyrosine-protein phosphatase non-receptor type 11 (Homo sapiens); conditions: 10 to 50 uM; remark: listed apart in the source
[8] = molecular target: T1, Tyrosine-protein phosphatase non-receptor type 1 (Homo sapiens); conditions: 2 to 50 uM; remark: listed apart in the source
[9] = molecular target: T1, Tyrosine-protein phosphatase non-receptor type 1 (Homo sapiens); conditions: 2 to 50 uM; remark: listed apart in the source
[10] = molecular target: T1, Tyrosine-protein phosphatase non-receptor type 1 (Homo sapiens); conditions: 2 to 50 uM; remark: listed apart in the source
[11] = molecular target: T2, Tyrosine-protein phosphatase non-receptor type 11 (Homo sapiens); conditions: 10 to 50 uM; remark: listed apart in the source
[12] = molecular target: T1, Tyrosine-protein phosphatase non-receptor type 1 (Homo sapiens); conditions: 50 uM; remark: listed apart in the source
[13] = molecular target: T1, Tyrosine-protein phosphatase non-receptor type 1 (Homo sapiens); conditions: 50 uM; remark: listed apart in the source
[14] = molecular target: T2, Tyrosine-protein phosphatase non-receptor type 11 (Homo sapiens); test: Irreversible inhibition of SHP2 at 10 to 50 uM in presence of 100 mM dithiothreitol

Row | inhibition [1] [%] | inhibition [2] | inhibition [3] | inhibition [4] | inhibition [5] | inhibition [6] | inhibition [7] | inhibition [8] | inhibition [9] | inhibition [10] | inhibition [11] | inhibition [12] [%] | inhibition [13] [%] | inhibition [14] | Structure (SMILES)
1 | 50 | Active | Active | inactive | inactive | Active | inactive | Active | Active | tde | Active | > 97 | 70 |  | Cc1c(-c2cnccn2)ssc1=S
2 |  | Active |  |  |  |  |  |  |  |  |  |  |  |  | COc1ccc(-c2cc(=S)ss2)cc1
3 |  | Active |  |  |  |  |  |  |  |  |  |  |  | inactive | S=c1ccss1
